For series [1], the target named is T1, Cathepsin B (Homo sapiens, UniProt P07858). The experiment in a line: Inhibitory activity against human cathepsin B expressed in HepG2 cells. The series is classed as cell-based.
For series [2], the system named is A20. Description: Effect of compound on antigen presentation in mouse A20 cells transfected with PC-specific mIgM by IL-2 secretion. In kind it is functional, cell-based. A digest of the protocol:
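A20 cells transfected with PC-specific mIgM (1×10^5) preincubated with compound 60 min at 37 °C in RPMI 1640 with 10% FBS, glutamine and β-mercaptoethanol. DO.11.10 T cells (1×10^5) and PC-OVA antigen (30 μg/mL) added, then incubated overnight. IL-2 secreted into medium measured by ELISA. IC50 taken against DMSO as the no-inhibition control; at least duplicate experiments.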

Series [3] addresses T2, Cathepsin S (Homo sapiens, UniProt P25774). The experiment in a line: Inhibitory activity against human cathepsin S expressed in ramos cells. In kind it is cell-based.
In series [4] the target is T3, Cathepsin K (Oryctolagus cuniculus, UniProt P43236).
T3 sequence (P43236 whole entry): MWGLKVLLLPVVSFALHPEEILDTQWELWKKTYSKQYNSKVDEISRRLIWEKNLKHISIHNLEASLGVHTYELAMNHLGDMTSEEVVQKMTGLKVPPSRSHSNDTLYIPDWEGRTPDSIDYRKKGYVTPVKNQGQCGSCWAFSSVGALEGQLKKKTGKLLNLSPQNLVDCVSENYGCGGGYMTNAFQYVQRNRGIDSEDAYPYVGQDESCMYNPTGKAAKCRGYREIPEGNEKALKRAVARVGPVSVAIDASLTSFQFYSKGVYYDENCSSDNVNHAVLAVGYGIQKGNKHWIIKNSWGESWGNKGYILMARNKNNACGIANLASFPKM
Description: Inhibitory activity against rabbit cathepsin K.

For series [5], the target named is T4, Procathepsin L (Homo sapiens, UniProt P07711). Description: Inhibitory activity against human cathepsin L expressed in HepG2 cells. In kind it is cell-based.
Series [6] addresses T5, Cathepsin S (Mus musculus, UniProt O70370). The experiment in a line: Inhibitory activity against mouse cathepsin S.
A short description of series [7]: Partition co-efficient, logP of the compound. In kind it is physicochemical. The conditions noted are these: octanol/water.
For series [8], the target named is T2, Cathepsin S. Description: Inhibitory activity against human cathepsin S.
The subject of series [9] is Osteoclast. The experiment in a line: Effect of compound on degradation of collagen in osteoclast bone resorption assay. In kind it is functional, cell-based. The following applies: Oryctolagus cuniculus.
Series [10] concerns the target Cathepsin K (Homo sapiens, UniProt P43235). Description: Inhibitory activity against humanized rabbit cathepsin K. The arrangement: species or system Oryctolagus cuniculus.
For series [11], the target named is T5, Cathepsin S. Description: Inhibitory activity against mouse cathepsin S in mouse splenocytes. In kind it is cell-based. A digest of the protocol:
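Splenocytes from 8–10-week C57Bl/6 mouse spleens, red cells lysed in NH4Cl buffer, suspended at 2.5×10^7 cells/mL in RPMI/HEPES pH 7. Preincubated with compound 60 min at 37 °C, then iodinated probe BIL-DMK (1 nM) added for 20 min.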

Series [12] concerns the target T4, Procathepsin L. Description: Inhibitory activity against human cathepsin L.
In series [13] the target is T1, Cathepsin B. Description: Inhibitory activity against human cathepsin B.
The nature of series [14]: Dissociation constant, pKa of the compound. In kind it is physicochemical.
Series [15] is described as follows: Volume of distribution in rat administered with 5 mg/kg, iv. In kind it is ADME, organism-based. Also noted: dose 5 mg/kg, route intravenous. The conditions noted are these: in vivo, read-out: Vdss.
Series [16] concerns Rattus norvegicus. Description: Plasma concentration in rat at 5 mg/kg, iv. In kind it is ADME, organism-based. The arrangement: dose 5 mg/kg, route intravenous. The following applies: in vivo. A digest of the protocol:
(§1)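 Rats dosed 10 mg/kg po or 5 mg/kg iv; tissues and plasma taken 2 h after dosing. Tissue weighed, homogenized in 2 volumes water, then 3 volumes acetonitrile with internal standard, homogenized again and centrifuged. Supernatant quantified by LC-MS/MS against a standard curve from spiked rat plasma.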

The subject of series [17] is Rattus norvegicus. The experiment in a line: Volume of distribution in rat administered with 10 mg/kg, po. In kind it is ADME, organism-based. The arrangement: dose 10 mg/kg, route oral. The following applies: in vivo.
The subject of series [18] is Rattus norvegicus. Description: Plasma concentration in rat at 10 mg/kg, po. In kind it is ADME, organism-based. Also noted: dose 10 mg/kg, route oral. The following applies: in vivo. Put shortly:
as §1

T2 sequence (P25774 whole entry): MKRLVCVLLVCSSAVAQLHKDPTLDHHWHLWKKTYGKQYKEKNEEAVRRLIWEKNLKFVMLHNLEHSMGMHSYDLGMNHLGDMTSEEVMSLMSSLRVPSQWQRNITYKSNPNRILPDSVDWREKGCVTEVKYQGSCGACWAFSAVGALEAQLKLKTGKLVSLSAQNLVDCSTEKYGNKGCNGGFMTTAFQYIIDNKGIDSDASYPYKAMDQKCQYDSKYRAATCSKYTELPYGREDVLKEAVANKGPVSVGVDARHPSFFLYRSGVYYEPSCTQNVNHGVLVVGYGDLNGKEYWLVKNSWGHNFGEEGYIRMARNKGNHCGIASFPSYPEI
T4 sequence (P07711 whole entry): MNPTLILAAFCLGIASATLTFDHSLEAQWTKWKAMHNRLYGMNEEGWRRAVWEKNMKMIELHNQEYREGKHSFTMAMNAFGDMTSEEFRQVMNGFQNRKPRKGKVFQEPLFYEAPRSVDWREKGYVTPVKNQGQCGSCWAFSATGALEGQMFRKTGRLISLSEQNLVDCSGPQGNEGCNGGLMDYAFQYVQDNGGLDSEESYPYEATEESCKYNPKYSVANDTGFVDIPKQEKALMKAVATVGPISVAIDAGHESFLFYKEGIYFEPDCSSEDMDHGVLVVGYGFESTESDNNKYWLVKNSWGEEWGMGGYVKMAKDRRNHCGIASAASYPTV
T5 sequence (O70370 whole entry): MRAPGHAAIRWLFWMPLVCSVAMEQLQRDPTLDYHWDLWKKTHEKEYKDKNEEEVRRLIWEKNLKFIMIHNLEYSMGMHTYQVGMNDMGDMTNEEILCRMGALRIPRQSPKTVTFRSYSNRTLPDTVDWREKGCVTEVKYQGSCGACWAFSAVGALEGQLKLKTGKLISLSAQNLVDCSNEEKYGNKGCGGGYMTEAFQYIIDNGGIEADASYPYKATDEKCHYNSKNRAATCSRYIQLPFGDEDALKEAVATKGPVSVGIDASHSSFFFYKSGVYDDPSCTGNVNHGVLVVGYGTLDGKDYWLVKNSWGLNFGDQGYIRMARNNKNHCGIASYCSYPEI

For `CC(C)C[C@@H](C(=O)NCC#N)c1cccc(-c2ccc(N3CCNCC3)cc2)c1`, the IC50 was found to be 4.4 µM in [1]; 8.6 µM in series [2]; 1.34 µM in series [3]; 0.033 µM in series [4]; 0.32 µM in [5]; 34.1 µM in series [6]. Moreover, the IC50 in series [8] came out at 20 µM; in series [9], 0.149 µM; in series [10], 0.0078 µM; in series [11], 0.74 µM; in series [12], 2.6 µM; in series [13], 86 µM. This compound yielded a logP in [7] of 3.46. Besides, the pKa in series [14] worked out at 8.77.
`CN1CCN(c2nc(-c3ccc(C(=O)NC4(C(=O)NCC(F)(F)F)CCCCC4)cc3)cs2)CC1`: the IC50 in series [2] is greater than 100 µM; in series [6], 33 µM; in series [11] it was greater than 10 µM. The logP in series [7] amounted to 2.9. In addition, the pKa in series [14] came out at 6.84.
Take `N#CCNC(=O)C1(NC(=O)c2ccc(-c3csc(N4CCOCC4)n3)cc2)CCCCC1`: the IC50 was 2.9 µM in series [1]; greater than 100 µM in series [2]; greater than 10 µM in [3]; 0.0095 µM in series [4]; greater than 10 µM in [5]; 8.5 µM in series [6]. Further, the IC50 in series [8] is 27 µM; in series [9], 0.041 µM; in series [10], 0.0023 µM; in series [11], 6.7 µM; in series [12], 24 µM; in [13] it was 4.2 µM.
In the case of `N#CCNC(=O)C1(NC(=O)c2ccc(N3CCOCC3)cc2)CCCCC1`, the Vd in series [15] stood at 1.9 L/kg. For the same compound, the IC50 was 4.4 µM in [1]; greater than 100 µM in [2]; 4.8 µM in [3]; 0.072 µM in [4]; greater than 10 µM in [5]; 4.5 µM in [6]. For the same compound, the IC50 in series [8] stood at 52 µM; in series [9] it was 0.58 µM; in series [10], 0.019 µM; in series [11], 8.5 µM; in [12], 32 µM; in series [13], 15.4 µM. In series [16], this compound gave a concentration of 0.17 µM. The same compound had a logP in series [7] of 0.98.
Turning to `N#CCNC(=O)[C@H](CC1CCCCC1)NC(=O)c1ccccc1`, the half-maximal inhibitory concentration (IC50) in [1] was 0.94 µM; in series [2], 1.22 µM; in series [3] it was 0.01 µM; in series [5], 0.23 µM; in series [6], 0.013 µM; in [8] it was 0.0053 µM. In addition, the IC50 is 1.03 µM in series [10], 0.04 µM in series [11], 0.055 µM in [12] and 19 µM in [13].
Consider `CN1CCN(c2nc(-c3ccc(C(=O)NC4(C(=O)NCC#N)CCCCC4)cc3)cs2)CC1`, for which the IC50 in [1] is 0.017 µM; in series [2], 6.2 µM; in [3], 0.79 µM; in [4], 0.0005 µM; in series [5] it was 0.34 µM; in [6], 5.4 µM. For the same compound, the IC50 in series [8] was determined as 47 µM; in [10], 0.00025 µM; in series [11], 0.318 µM; in [12] it was 6.3 µM; in series [13], 1.1 µM. In series [7], this compound gave a log partition coefficient (logP) of 2.3. The compound also came in with a Vdss in series [17] of 11 L/kg. In addition, the concentration in series [18] was found to be 2.4 µM. Besides, the pKa in [14] is 7.01.
Take `CCCN1CCN(c2ccc(C(=O)NC3(C(=O)NCC#N)CCCCC3)cc2)CC1` [BALICATIB]: the IC50 in series [1] was 0.061 µM; in [2], 6.18 µM; in series [3] it was 2.9 µM; in series [5], 0.048 µM; in series [6] it was 6.35 µM; in series [8], 65 µM. For the same compound, the results for the IC50 in series [11], in [12] and in series [13] were 0.48 µM, 0.503 µM and 4.8 µM, respectively. This compound gave a logP in series [7] of 1.81. The compound further had a Vdss in [17] of 4.7 L/kg. Besides, the pKa in [14] came to 7.76.

(Values after ChEMBL document CHEMBL1141213, “Lysosomotropism of basic cathepsin K inhibitors contributes to increased cellular potencies against off-target cathepsins and reduced functional selectivity” (J Med Chem, 2005).)
